# From ChEMBL document CHEMBL4266027, “Cyanobufalins: Cardioactive Toxins from Cyanobacterial Blooms” (J Nat Prod, 2018)
# Tests used:
# [1] = tested on: HeLa; experiment: Cytotoxicity against human HeLa cells assessed as decrease in cell viability after 72 hrs by MTS assay; format: functional, cell-based
# Procedure, shortened: (§1)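 Cell proliferation assay using the MTS reagent. Compounds were tested as a dilution series, and EC50 values were derived from the concentration–response data.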
# [2] = tested on: MES-SA/Dx5; experiment: Cytotoxicity against human MES-SA/Dx5 cells assessed as decrease in cell viability after 72 hrs by MTS assay; format: functional, cell-based; conditions: MES-SA/Dx5, 72 h; procedure, shortened: as §1
# [3] = tested on: PANC-1; experiment: Cytotoxicity against human PANC1 cells assessed as decrease in cell viability after 72 hrs by MTS assay; format: functional, cell-based; conditions: PANC-1, 72 h; procedure, shortened: as §1
# [4] = tested on: HCT-116; experiment: Cytotoxicity against human HCT116 cells assessed as decrease in cell viability after 72 hrs by MTS assay; format: functional, cell-based; conditions: HCT-116, 72 h; procedure, shortened: as §1
# [5] = tested on: A549; experiment: Cytotoxicity against human A549 cells assessed as decrease in cell viability after 72 hrs by MTS assay; format: functional, cell-based; conditions: A549, 72 h; procedure, shortened: as §1
# [6] = tested on: BT-474; experiment: Cytotoxicity against human BT474 cells assessed as decrease in cell viability after 72 hrs by MTS assay; format: functional, cell-based; conditions: BT-474, 72 h; procedure, shortened: as §1
# [7] = tested on: U-87 MG; experiment: Cytotoxicity against human U87MG cells assessed as decrease in cell viability after 72 hrs by MTS assay; format: functional, cell-based, U-87MG ATCC; procedure, shortened: as §1
# [8] = tested on: BXPC-3; experiment: Cytotoxicity against human BxPC3 cells assessed as decrease in cell viability after 72 hrs by MTS assay; format: functional, cell-based; conditions: BXPC-3, 72 h; procedure, shortened: as §1
# [9] = tested on: DU-145; experiment: Cytotoxicity against human DU145 cells assessed as decrease in cell viability after 72 hrs by MTS assay; format: functional, cell-based; conditions: DU-145, 72 h; procedure, shortened: as §1
# [10] = tested on: MCF7; experiment: Cytotoxicity against human MCF7 cells assessed as decrease in cell viability after 72 hrs by MTS assay; format: functional, cell-based; conditions: MCF7, 72 h; procedure, shortened: as §1
# [11] = tested on: NCI-H1975; experiment: Cytotoxicity against human NCI-H1975 cells assessed as decrease in cell viability after 72 hrs by MTS assay; format: functional, cell-based; conditions: NCI-H1975, 72 h; procedure, shortened: as §1
# [12] = tested on: 786-0; experiment: Cytotoxicity against human 786-O cells assessed as decrease in cell viability after 72 hrs by MTS assay; format: functional, cell-based; conditions: 786-0, 72 h; procedure, shortened: as §1
# [13] = tested on: THP-1; experiment: Cytotoxicity against human THP1 cells assessed as decrease in cell viability after 72 hrs by MTS assay; format: functional, cell-based; conditions: THP-1, 72 h; procedure, shortened: as §1
# [14] = tested on: CCRF S-180; experiment: Cytotoxicity against mouse S180 cells assessed as decrease in cell viability after 72 hrs by MTS assay; format: functional, cell-based; conditions: CCRF S-180, 72 h; procedure, shortened: as §1
# [15] = tested on: LoVo; experiment: Cytotoxicity against human LoVo cells assessed as decrease in cell viability after 72 hrs by MTS assay; format: functional, cell-based; procedure, shortened: as §1
# [16] = tested on: HT-1080; experiment: Cytotoxicity against human HT1080 cells assessed as decrease in cell viability after 72 hrs by MTS assay; format: functional, cell-based; conditions: HT-1080, 72 h; procedure, shortened: as §1
# [17] = tested on: MES-SA; experiment: Cytotoxicity against human MESSA cells assessed as decrease in cell viability after 72 hrs by MTS assay; format: functional, cell-based; procedure, shortened: as §1
# [18] = tested on: HepG2; experiment: Cytotoxicity against human HepG2 cells assessed as decrease in cell viability after 72 hrs by MTS assay; format: functional, cell-based; conditions: HepG2, 72 h; procedure, shortened: as §1
# [19] = tested on: HUVEC; experiment: Cytotoxicity against human HUVEC cells assessed as decrease in cell viability after 72 hrs by MTS assay; format: cell-based; procedure, shortened: as §1
# [20] = Cytotoxicity against human LOX cells assessed as decrease in cell viability after 72 hrs by MTS assay; format: functional, cell-based; procedure, shortened: as §1
# [21] = tested on: MRC5; experiment: Cytotoxicity against human MRC5 cells assessed as decrease in cell viability after 72 hrs by MTS assay; format: cell-based; conditions: MRC5, 72 h; procedure, shortened: as §1
# [22] = tested on: MDA-MB-468; experiment: Cytotoxicity against human MDA-MB-468 cells assessed as decrease in cell viability after 72 hrs by MTS assay; format: functional, cell-based; conditions: MDA-MB-468, 72 h; procedure, shortened: as §1
# [23] = tested on: Daudi; experiment: Cytotoxicity against human Daudi cells assessed as decrease in cell viability after 72 hrs by MTS assay; format: functional, cell-based; procedure, shortened: as §1
# [24] = tested on: MV4-11; experiment: Cytotoxicity against human MV411 cells assessed as decrease in cell viability after 72 hrs by MTS assay; format: functional, cell-based; conditions: MV4-11, 72 h; procedure, shortened: as §1
# [25] = tested on: SK-OV-3; experiment: Cytotoxicity against human SKOV3 cells assessed as decrease in cell viability after 72 hrs by MTS assay; format: functional, cell-based; conditions: SK-OV-3, 72 h; procedure, shortened: as §1
# [26] = tested on: NCI-N87; experiment: Cytotoxicity against human NCI-N87 cells assessed as decrease in cell viability after 72 hrs by MTS assay; format: functional, cell-based; conditions: NCI-N87, 72 h; procedure, shortened: as §1
# [27] = tested on: H22; experiment: Cytotoxicity against mouse H22 cells assessed as decrease in cell viability after 72 hrs by MTS assay; format: functional, cell-based; conditions: H22, 72 h; procedure, shortened: as §1
compound,measurement,setting,value
CC1(C)[C@@H](OC(N)=O)[C@H]2O[C@H]2[C@]2(C=O)[C@H]3CC[C@]4(C)[C@@H](c5ccc(=O)oc5)[C@@H](Cl)C[C@]4(O)C3=CC[C@@H]12,EC50,[1],5.1 nM
same,EC50,[2],5.7 nM
same,EC50,[3],2.4 nM
same,EC50,[4],5.9 nM
same,EC50,[5],3.8 nM
same,EC50,[6],3.9 nM
same,EC50,[7],6.4 nM
same,EC50,[8],5.5 nM
same,EC50,[9],7.2 nM
same,EC50,[10],15 nM
same,EC50,[11],4.9 nM
same,EC50,[12],2.6 nM
same,EC50,[13],4.1 nM
same,EC50,[14],> 20000 nM
same,EC50,[15],6 nM
same,EC50,[16],5.4 nM
same,EC50,[17],7.4 nM
same,EC50,[18],3.2 nM
same,EC50,[19],7.7 nM
same,EC50,[20],3.2 nM
same,EC50,[21],2.7 nM
same,EC50,[22],8.4 nM
same,EC50,[23],2.8 nM
same,EC50,[24],6.4 nM
same,EC50,[25],6.1 nM
same,EC50,[26],6.3 nM
same,EC50,[27],2400 nM
